Six compounds from ChEMBL document CHEMBL4020797, “Design, synthesis and evaluation of antitumor acylated monoaminopyrroloquinazolines” (2017) can be followed below.

Bounds are passed on as bounds.

The subject of one assay is MDA-MB-231. The experiment in a line: Antiproliferative activity against human MDA-MB-231 after 72 hrs by MTT assay. The format is functional. As to conditions: for GI50: MDA-MB-231, 72 h. The method in brief: (§1)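 Triple-negative breast cancer cells were exposed to a range of compound concentrations for 72 h, and viable cells were then quantified spectrophotometrically with MTT reagent. GI50 (concentration giving 50% growth inhibition) was derived from dose-response curves by non-linear regression and reported as mean ± SD from at least two independent measurements. The highest concentration tested was 100 μM.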
(In general: Tetrazolium assays rely on reduction of a dye to a coloured formazan, in cell work by metabolically active cells.)

The test system of the next assay is MDA-MB-468. Briefly: Antiproliferative activity against human MDA-MB-468 after 72 hrs by MTT assay. The format is functional. As to conditions: for GI50: MDA-MB-468, 72 h. An outline of the steps: as §1

In general, GI50 refers to the concentration that inhibits growth by half. A high value points to lower sensitivity of the cells. Turning to `CC(=O)Nc1ncc2c(ccc3[nH]ccc32)n1`, the GI50 with MDA-MB-231 and with MDA-MB-468 was more than 100 µM in each case.
In the case of `CC(C)C(=O)Nc1ncc2c(ccc3[nH]ccc32)n1`, the GI50 in the assay with MDA-MB-231 and with MDA-MB-468 was more than 100 µM in each case.
For `O=C(Nc1ncc2c(ccc3[nH]ccc32)n1)c1ccc2ccccc2c1`, the Activity result in the assay on MDA-MB-231 and in the assay on MDA-MB-468 was “Dose-dependent effect” throughout. Besides, the values for the GI50 in the assay with MDA-MB-231 and in the assay on MDA-MB-468 were 0.2 µM and 0.088 µM, respectively.
For the compound `CC(C)(C)C(=O)Nc1ncc2c(ccc3[nH]ccc32)n1`, the GI50 in the assay on MDA-MB-231 and with MDA-MB-468 was more than 100 µM throughout.
As to `CCC(=O)Nc1ncc2c(ccc3[nH]ccc32)n1`, the figures for the GI50 in the assay on MDA-MB-231 and with MDA-MB-468 were 72.8 µM and 28.3 µM, respectively.
`CCCC(=O)Nc1ncc2c(ccc3[nH]ccc32)n1`: the GI50 with MDA-MB-231 turned out to be 3.46 µM; in the assay on MDA-MB-468, 2.02 µM.
